Experimental data taken from ChEMBL document CHEMBL1142060, “Dysoxylins A-D, tetranortriterpenoids with potent anti-RSV activity from Dysoxylum gaudichaudianum” (J Nat Prod, 2007).
Converted amounts (≈) assume the structure as drawn.

Tests used:
[1] = test system: Respiratory syncytial virus; assay: Antiviral activity against RSV A2 in MA104 cells by CPE assay; type: functional, organism-based; details: human respiratory syncytial virus
Procedure, shortened: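 RSV strain A2 grown in MA-104 cells; cells passaged in MEM with 9% fetal bovine serum and 0.1% NaHCO3. Cytopathic-effect inhibition read-out. Activity expressed as 50% effective concentration (EC50) in µg/mL.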

[2] = test system: Respiratory syncytial virus; assay: Antiviral activity against RSV A2 in MA104 cells by plaque reduction assay; type: functional, organism-based; details: human respiratory syncytial virus
Procedure, shortened: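 MA-104 monolayers infected with 200 PFU/well RSV A2, adsorbed 2.5 h at 37 °C in serum-free MEM. Inoculum removed and agarose overlay added; each compound dilution plated in duplicate. Plaques counted after 4 days and expressed as percent of control. EC50 (µg/mL) derived by regression of mean percent of control at each concentration.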

C/C=C(/C)C(=O)O[C@@H]1[C@@H]2OC[C@]3(C)[C@H](O)C[C@H](OC(C)=O)[C@@](C)([C@@H]23)[C@H]2C[C@H](OC(C)=O)[C@]3(C)C(=CC[C@H]3C3COC(=O)C3)[C@]12C (stereo partly drawn) [DYSOXYLIN A]
EC50 [1]: 2 µg/mL (≈ 3.18 µM) | IC50 [1]: 150 µg/mL (≈ 239 µM) | EC50 [2]: 150 µg/mL (≈ 239 µM) | IC50 [2]: 112 µg/mL (≈ 178 µM)

CC(=O)O[C@H]1C[C@H]2[C@](C)(C3=CC[C@@H](C4COC(=O)C4)[C@@]31C)[C@H](OC(=O)/C=C(\C)C(C)C)[C@@H]1OC[C@]3(C)[C@H](O)C[C@H](OC(C)=O)[C@@]2(C)[C@@H]13 (stereo partly drawn) [DYSOXYLIN D]
EC50 [1]: 1 µg/mL (≈ 1.52 µM) | IC50 [1]: > 200 µg/mL | EC50 [2]: 40 µg/mL (≈ 60.9 µM) | IC50 [2]: 42 µg/mL (≈ 63.9 µM)

CC(=O)O[C@H]1C[C@H]2[C@](C)(C3=CC[C@@H](C4COC(=O)C4)[C@@]31C)[C@H](OC(=O)c1ccccc1)[C@@H]1OC[C@]3(C)[C@H](O)C[C@H](OC(C)=O)[C@@]2(C)[C@@H]13 (stereo partly drawn) [DYSOXYLIN B]
EC50 [1]: 4 µg/mL (≈ 6.15 µM) | IC50 [1]: 16 µg/mL (≈ 24.6 µM) | EC50 [2]: 30 µg/mL (≈ 46.1 µM) | IC50 [2]: 7 µg/mL (≈ 10.8 µM)

CCC(C)C(=O)O[C@@H]1[C@@H]2OC[C@]3(C)[C@H](O)C[C@H](OC(C)=O)[C@@](C)([C@@H]23)[C@H]2C[C@H](OC(C)=O)[C@]3(C)C(=CC[C@H]3C3COC(=O)C3)[C@]12C (stereo partly drawn) [DYSOXYLIN C]
EC50 [2]: 146 µg/mL (≈ 231 µM) | IC50 [2]: 52 µg/mL (≈ 82.4 µM)

NC(=O)c1ncn([C@@H]2O[C@H](CO)[C@@H](O)[C@H]2O)n1 [RIBAVIRIN]
EC50 [1]: 3.6 µg/mL (≈ 14.7 µM) | IC50 [1]: 180 µg/mL (≈ 737 µM) | EC50 [2]: 20 µg/mL (≈ 81.9 µM) | IC50 [2]: 460 µg/mL (≈ 1880 µM)
